# Shown are actives, neighbours in structure and some others; about 4.1% of the full set was active somewhere.
# MrgX1 allo act: allosterically activates human MrgX1 receptor signaling | Q96LB2 | MrgX1-HEK293, Fluo-4 calcium flux, FDSS; stronger effect = higher value | B-score at 10 µM | 310,000 compounds, 0.63% hits | AID 588675;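 active = plate-corrected calcium response at least 3 library SD above typical, normal starting fluorescence, not activating the receptor alone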;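 note: compound read alongside a low EC10 to EC30 dose of BAM8-22 agonist; peak minus trough fluorescence over baseline measured at the second addition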
# RGS4 inh: human RGS4 inhibition; 310,000 compounds, 0.45% hits; HEK293 M3R/RGS4 inducible, Fluo-4 calcium flux; stronger effect = higher value; triggered by carbachol at its EC20; P49798; B-score at 10 µM; AID 463165;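 active = B-score, a plate-corrected calcium signal, over three deviations above library mean, with baseline fluorescence within five deviations of library mean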;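 note: RGS4 expression induced by doxycycline in cells with stable M3 receptor; B-score is computed from the integrated fluorescence ratio over baseline after carbachol; higher B-score means a larger calcium signal and so more RGS4 inhibition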
# Target sequence (P49798 whole entry, looked up): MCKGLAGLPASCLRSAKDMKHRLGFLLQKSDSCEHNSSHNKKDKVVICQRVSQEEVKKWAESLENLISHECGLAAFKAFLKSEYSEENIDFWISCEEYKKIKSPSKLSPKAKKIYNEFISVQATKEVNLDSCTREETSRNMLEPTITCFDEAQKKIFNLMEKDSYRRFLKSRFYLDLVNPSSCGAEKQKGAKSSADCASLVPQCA
# MrgX1 agonist: human MrgX1 receptor agonism, primary screen. Q96LB2. MrgX1-HEK293 cells, Fluo-4 calcium fluorescence, agonist mode; stronger effect = higher value. B-score at 10 µM. 310,000 compounds, 0.44% hits;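 active = calcium response B-score plate-corrected fluorescence ratio at least 3 library SD, with starting fluorescence B-score inside 5 SD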
#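 Assay system: MrgX1-expressing HEK293 cells / Amount: fifteen thousand cells per well / Doses: test compound in the initial addition of three / Timing: cells plated overnight, dye loaded 0.5 h 37 °C, 0.5 h room temperature / Technique: kinetic calcium dye fluorescence, Fluo-4 NW / Control set: positive and negative controls per plate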
# RGS4 act: potentiators or activators of RGS4; HEK293 M3R/inducible RGS4, carbachol calcium flux Fluo4; stronger effect = lower value; B-score at 10 µM; AID 463111; 310,000 compounds, 0.92% hits;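 active = B-score of the integrated calcium signal more than 4 SD below the library mean, with starting fluorescence not abnormally high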;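 note: negative B-score means reduced calcium response which marks RGS4 activation or potentiation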
#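 System: HEK293 FlpIn-TREx cells, stable M3R, doxycycline-inducible RGS4. Timing: overnight RGS4 induction, 30 min dye load 37 °C, 20 min compound RT. Also added: carbachol, ECmax concentration. Measured by: Fluo4 fluorescence kinetic imaging of calcium. Evaluation: integrated calcium ratio converted to B score.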
# Kir21 inh: inhibitors of mouse Kir2.1 inward-rectifier potassium channel. AID 1672. B-score at 10 µM. HEK293-Kir2.1, FluxOR thallium flux fluorescence; stronger effect = lower value. P35561. 310,000 compounds, 0.85% hits;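 active = fluorescence ratio B-score at or below minus 3 SD of library scores, with starting-brightness B-score within 2 SD, cut at about -4.2 in these data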;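 note: channel flux triggered by added potassium and thallium sulfate stimulus; B-score of peak minus minimum fluorescence over baseline after thallium stimulus; more negative B-score means stronger Kir2.1 block with less thallium influx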
# Target sequence (P35561 whole entry, looked up): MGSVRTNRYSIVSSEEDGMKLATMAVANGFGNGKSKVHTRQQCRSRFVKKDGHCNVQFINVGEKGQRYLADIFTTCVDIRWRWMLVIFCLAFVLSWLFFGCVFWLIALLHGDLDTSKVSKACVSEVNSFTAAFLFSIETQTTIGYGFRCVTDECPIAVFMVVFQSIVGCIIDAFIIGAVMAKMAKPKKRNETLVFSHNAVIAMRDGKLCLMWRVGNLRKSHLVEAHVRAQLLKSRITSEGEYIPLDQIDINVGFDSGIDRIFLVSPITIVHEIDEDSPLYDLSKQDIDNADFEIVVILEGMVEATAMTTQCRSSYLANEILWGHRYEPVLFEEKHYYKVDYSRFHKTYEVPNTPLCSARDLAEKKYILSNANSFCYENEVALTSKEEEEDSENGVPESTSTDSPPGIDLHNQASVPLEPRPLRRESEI
# MrgX1 antagonist: human MrgX1 receptor antagonism, primary screen; Q96LB2; MRGX1-HEK293 calcium flux, Fluo-4, BAM8-22 antagonism; stronger effect = lower value; B-score at 10 µM; 310,000 compounds, 1.3% hits;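 active = calcium-response B-score plate-corrected more than 3 library SD below zero, starting fluorescence within 5 deviations, no agonist response on first addition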;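 note: peak minus trough fluorescence over baseline after final BAM8-22 challenge near maximal dose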
# Active calls of the source: *; i = inactive; . = no result shown.
SMILES,MrgX1 allo act,RGS4 inh,MrgX1 agonist,RGS4 act,Kir21 inh,MrgX1 antagonist
CC(=O)N1CCc2cc(S(=O)(=O)Nc3cccc(C(F)(F)F)c3)ccc21,i,i,i,i,1.78,i
O=C(NCc1ccc2c(c1)OCO2)c1cccc([N+](=O)[O-])c1,i,i,i,i,0.05,i
CC1(C)CC(=O)C(C2C3=C(CC(C)(C)CC3=O)Oc3c(Br)cc(Br)cc32)=C(O)C1 (centres undefined),i,i,52.2*,i,-2.6,i
CCN(Cc1ccccc1)C(=O)Cn1c(C(C)O)nc2ccccc21 (centres undefined),i,i,i,i,-0.27,i
O=C(NCc1ccccc1Cl)c1cnc2n(c1=O)CCS2,i,i,i,i,-0.71,-4.73*
COc1ccc(CCNS(=O)(=O)c2ccc(C3CNC(=O)C3)cc2)cc1OC (centres undefined),i,i,i,i,-0.03,i
N/C(=N\OC(=O)COc1ccc(Cl)cc1)c1ccc(Cl)cc1,i,i,i,i,-1.23,i
Cc1ccc2nc(-c3ccccc3)cc(C(=O)N(C)CC(=O)Nc3ccccc3Br)c2c1,i,i,i,-9.16*,-0.31,i
O=C(COc1ccccc1)Nc1ccccc1Oc1ccccc1,i,i,i,i,-1.07,i
CCOc1ccc(N(CC(=O)NCCSCc2ccccc2)S(=O)(=O)c2ccccc2)cc1,i,i,i,i,0.02,i
O=Cc1nc(-c2ccccc2Cl)n2ccccc12,i,i,i,i,0.42,-6.32*
O=C(N/N=C/c1ccc(OC(F)F)cc1)c1ccc(Br)cc1,i,i,i,i,0.72,-5.33*
CC[n+]1c(/C=C/Nc2ccccc2)oc2ccc(OC)cc21,i,i,i,i,-3.22,-7.41*
O=C(NCc1ccc(F)cc1)C(c1ccccc1)N(CC1CCCO1)C(=O)Cn1nnc2ccccc21 (centres undefined),i,i,i,i,0.87,i
COc1cccc(/C=N/Nc2nc(Nc3ccc([N+](=O)[O-])cc3)nc(N3CCCC3)n2)c1O,i,i,i,-9.22*,2.45,i
COc1cc(/C=C2/C(=N)N3C=CSC3=NC2=O)ccc1OCCOc1ccc(NC(C)=O)cc1,13.9*,i,i,i,0.95,i
Cc1ccc(C(=O)NN2CCOCC2)cc1,i,i,i,i,0.44,-4.96*
CC1=C(C#N)c2nc(N)c(C#N)c(C)c2/C1=C\c1ccc(C)cc1,i,i,i,i,-0.34,-5.9*
O=C1c2ccccc2C(=O)C2OC12 (centres undefined),i,22*,43.4*,i,-3.68,i
CSCCC(NC(=O)c1ccccc1)C(=O)N/N=C(\C)Cc1ccccc1 (centres undefined),i,i,i,i,1.39,i
CCCCN(CC)CCCNC(=O)c1cc2c(=O)n(C)c3ccccc3c2n1C,i,i,i,i,-0.57,-5.52*
Cn1c(CS/C(N)=N/N=C/c2ccccc2)c(Br)c(=O)n1-c1ccccc1,i,i,46.1*,i,0.65,i
O=C(NC1CCCC1)c1sc(=S)n2c1[nH]c(=O)c1ccccc12,i,i,60.4*,i,-2.64,i
COc1ccc(-c2noc(CCC(=O)N(C)c3cccc(C)c3)n2)cc1,i,i,i,i,-1.83,i
Fc1ccc(CNC2CCN(Cc3ccccc3)CC2)cc1,i,i,i,i,0.96,i
SMILES,MrgX1 allo act,RGS4 inh,MrgX1 agonist,RGS4 act,Kir21 inh,MrgX1 antagonist
CN(CC(=O)NC1CCCCCCC1)S(=O)(=O)c1cccc2cccnc12,i,i,i,i,0.03,i
COc1cccc(C(=O)NC(=S)Nc2cccnc2)c1,i,i,i,i,-0.27,i
CCn1c(=S)sc2c(=O)n(-c3ccccc3)c(SC)nc21,7.74*,i,i,i,0.19,i
CCOc1ccc(N2C(=O)CC(Sc3nc(-c4cccs4)cc(C(F)(F)F)c3C#N)C2=O)cc1 (centres undefined),i,i,i,i,0.74,-7.06*
CCOC(=O)C1=C(c2ccccc2)NC(=S)NC1c1cccc([N+](=O)[O-])c1 (centres undefined),i,i,i,i,1.56,i
CC(=O)Nc1ccc(NC(=O)C(C)O/N=C/c2cccc([N+](=O)[O-])c2)cc1 (centres undefined),i,i,i,i,1.15,i
Cc1ccccc1N=C(NOCc1ccc(Cl)cc1Cl)c1nonc1N,i,i,i,-7.31*,1.47,i
O=C(Nc1cccc(Cl)c1)C1C2CCC3C(CCC21)C3(Cl)Cl (centres undefined),i,i,i,-7.49*,-0.86,i
CCOc1ccc(C(C(=O)NC2CCCC2)N(Cc2ccccc2)C(=O)c2nsc(Cl)c2Cl)cc1 (centres undefined),i,i,i,-7.23*,-0.6,i
COc1ccccc1N(C(=O)c1snc(C(N)=O)c1N)C(C(=O)NCc1ccccc1)c1ccc(C)o1 (centres undefined),.,i,.,i,-0.02,.
C=CCNC(=O)COC(=O)c1ccc(Sc2nncn2C)c([N+](=O)[O-])c1,i,i,i,i,-0.8,-5.17*
COc1ccc(S(=O)(=O)N2CCCc3ccccc32)cc1OC,i,i,i,i,-5.29*,i
Cc1ccc(/C=N/NC(=O)c2ccc(Br)o2)s1,i,i,i,i,0.26,i
COc1cc(C)ccc1OCCOCCN(C)Cc1ccccc1,i,i,i,i,-1.04,-6.5*
COc1ccc(-c2cnnc(N/N=C/c3ccc(C)o3)n2)cc1,i,i,i,i,-0.31,-5.19*
Cn1nc(C(F)(F)F)c2cc(C(=O)Nc3ccc(F)cc3)sc21,i,i,i,i,-0.29,i
COC(=O)c1cnn(-c2ccccc2)c1N,i,i,i,i,-0.02,i
CCOC(=O)C1C(=O)NC(c2ccccc2)=NC1c1ccccc1 (centres undefined),i,i,i,i,0.66,i
O=C1CCCC(O)=C1N=Nc1ccc2c(c1)OCO2,i,i,i,i,0.92,-5.04*
Cc1ccccc1-c1nc(CS(=O)(=O)CC(=O)N(C)C2CCCCC2)c(C)o1,i,i,i,i,-0.07,i
Cc1coc2cc3oc(=O)c(CCC(=O)NC4CC4)c(C)c3cc12,9.37*,i,i,i,0.18,i
CCCc1cc(-c2nc(N)ncc2-c2ccc3c(c2)OCCCO3)c(O)cc1OC,i,i,i,-9.2*,1.58,i
